According to ChEMBL document CHEMBL2177098, “Synthesis and evaluation of novel ¹⁸F labeled 2-pyridinylbenzoxazole and 2-pyridinylbenzothiazole derivatives as ligands for positron emission tomography (PET) imaging of β-amyloid plaques” (J Med Chem, 2012):

Experiments:
Spleen [1] = assay: Drug uptake in ICR mouse spleen at 370 kBq/100 ul, iv at 10 mins by gamma-counting analysis; format: ADME, organism-based; conditions: in vivo
Outline: (§1)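 Male ICR mice (5 weeks, about 20 g) got 18F tracer in saline (370 KBq per 100 μL) via tail vein; n = 5 per time point, killed at 2, 10, 30, 60 min. Organs weighed and γ-counted; percent dose per gram wet tissue from comparison with diluted injectate aliquots.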

Brain [2] = assay: Drug uptake in wild type C57BL6 mouse brain at 370 KBq/100 ul after 1 hr by autoradiographic analysis; format: ADME, tissue-based; conditions: in vitro
Outline: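 Paraffin brain sections from 12-month-old male control C57BL6 mice were deparaffinized through xylene and graded ethanol, then held in PBS (0.2 M, pH 7.4) for 30 min. They were incubated with the ¹⁸F tracer (370 KBq per 100 μL) for 1 h at room temperature. Sections were washed in 40% EtOH, rinsed with water for 1 min, dried, and exposed to a phosphor plate for 2 h. The same sections were then stained with thioflavin S.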

Blood [3] = assay: Drug uptake in ICR mouse blood at 370 kBq/100 ul, iv at 10 mins by gamma-counting analysis; format: ADME, organism-based; conditions: in vivo; outline: as §1
Kidney [4] = assay: Drug uptake in ICR mouse kidney at 370 kBq/100 ul, iv at 30 mins by gamma-counting analysis; format: ADME, organism-based; conditions: in vivo, 0.5 h; outline: as §1
Intestine [5] = assay: Drug uptake in ICR mouse intestine assessed per organ at 370 kBq/100 ul, iv at 30 mins by gamma-counting analysis; format: ADME, organism-based; conditions: in vivo, 0.5 h
Outline: (§2)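 Male ICR mice (5 weeks, about 20 g) got 18F tracer in saline (370 KBq per 100 μL) via tail vein; n = 5 per time point, killed at 2, 10, 30, 60 min. Organs removed and γ-counted against diluted injectate; expressed as % injected dose per organ.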

Lung [6] = assay: Drug uptake in ICR mouse lung at 370 kBq/100 ul, iv at 10 mins by gamma-counting analysis; format: ADME, organism-based; conditions: in vivo; outline: as §1
Liver [7] = assay: Drug uptake in ICR mouse liver at 370 kBq/100 ul, iv at 60 mins by gamma-counting analysis; format: ADME, organism-based; conditions: in vivo, 1 h; outline: as §1
Brain [8] = assay: Drug uptake in ICR mouse brain at 370 kBq/100 ul, iv at 30 mins by gamma-counting analysis; format: ADME, organism-based; conditions: in vivo, 0.5 h; outline: as §1
Intestine [9] = assay: Drug uptake in ICR mouse intestine assessed per organ at 370 kBq/100 ul, iv at 2 mins by gamma-counting analysis; format: ADME, organism-based; conditions: in vivo; outline: as §2
Kidney [10] = assay: Drug uptake in ICR mouse kidney at 370 kBq/100 ul, iv at 10 mins by gamma-counting analysis; format: ADME, organism-based; conditions: in vivo; outline: as §1
Brain [11] = assay: Drug uptake in ICR mouse brain at 370 kBq/100 ul, iv at 10 mins by gamma-counting analysis; format: ADME, organism-based; conditions: in vivo; outline: as §1
Liver [12] = assay: Drug uptake in ICR mouse liver at 370 kBq/100 ul, iv at 2 mins by gamma-counting analysis; format: ADME, organism-based; conditions: in vivo; outline: as §1
Heart [13] = assay: Drug uptake in ICR mouse heart at 370 kBq/100 ul, iv at 30 mins by gamma-counting analysis; format: ADME, organism-based; conditions: in vivo, 0.5 h; outline: as §1
Kidney [14] = assay: Drug uptake in ICR mouse kidney at 370 kBq/100 ul, iv at 2 mins by gamma-counting analysis; format: ADME, organism-based; conditions: in vivo; outline: as §1
[15] = Displacement of [125I]-IMPY from amyloid beta (1 to 42) fibrils after 2 hrs by gamma-counting analysis
Outline: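 Competition binding with aggregated Aβ1-42 fibrils and [125I]IMPY (60000−100000 cpm/100 μL) in 0.05% BSA (1 mL total); inhibitors 10⁻⁴−10^−8.5 M in ethanol. Incubated 37 °C for 2 h, then GF/B vacuum filtration with PBS (0.02 M, pH 7.4) washes and γ counting. Three repeats; IC50 converted to Ki by Cheng−Prusoff.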

Liver [16] = assay: Drug uptake in ICR mouse liver at 370 kBq/100 ul, iv at 30 mins by gamma-counting analysis; format: ADME, organism-based; conditions: in vivo, 0.5 h; outline: as §1
Bone = assay: Drug uptake in ICR mouse bone at 370 kBq/100 ul, iv at 60 mins by gamma-counting analysis; format: ADME, organism-based, Bone element; conditions: in vivo, 1 h; outline: as §1
Lung [17] = assay: Drug uptake in ICR mouse lung at 370 kBq/100 ul, iv at 60 mins by gamma-counting analysis; format: ADME, organism-based; conditions: in vivo, 1 h; outline: as §1
Spleen [18] = assay: Drug uptake in ICR mouse spleen at 370 kBq/100 ul, iv at 2 mins by gamma-counting analysis; format: ADME, organism-based; conditions: in vivo; outline: as §1
[19] = n-Octanol-PBS buffer partition coefficient, log D of the compound at 1.5 MBq after 3 mins at pH 7.4; format: physicochemical
Outline: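 The tracer was partitioned between n-octanol and PBS by vortexing for 3 min at room temperature, then centrifuged for 5 min at 3000 rpm. Samples of the octanol (50 μL) and aqueous (500 μL) layers were counted. log D is the log of the octanol/PBS counts-per-gram ratio. The octanol layer was repartitioned until values were consistent. Measured in triplicate and repeated three times.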

Heart [20] = assay: Drug uptake in ICR mouse heart at 370 kBq/100 ul, iv at 2 mins by gamma-counting analysis; format: ADME, organism-based; conditions: in vivo; outline: as §1
Lung [21] = assay: Drug uptake in ICR mouse lung at 370 kBq/100 ul, iv at 30 mins by gamma-counting analysis; format: ADME, organism-based; conditions: in vivo, 0.5 h; outline: as §1
Blood [22] = assay: Drug uptake in ICR mouse blood at 370 kBq/100 ul, iv at 2 mins by gamma-counting analysis; format: ADME, organism-based; conditions: in vivo; outline: as §1

CNc1ccc(-c2nc3ccc(OCC[18F])cc3s2)cn1
Drug uptake (Spleen [1]): 3.29 % ID/g | Drug uptake (Brain [2]): Not Active | Drug uptake (Blood [3]): 3.94 % ID/g | Drug uptake (Kidney [4]): 3.62 % ID/g | Drug uptake (Intestine [5]): 25.23 %ID | Drug uptake (Lung [6]): 3.02 % ID/g | Drug uptake (Liver [7]): 3.06 % ID/g | Drug uptake (Brain [8]): 3.38 % ID/g | Drug uptake (Intestine [9]): 12.06 %ID | Drug uptake (Kidney [10]): 4.42 % ID/g | Drug uptake (Brain [11]): 4.54 % ID/g | Drug uptake (Liver [12]): 10.4 % ID/g | Drug uptake (Heart [13]): 3.33 % ID/g | Drug uptake (Kidney [14]): 9.57 % ID/g | Ki [15]: 10.1 nM | Drug uptake (Liver [16]): 4.28 % ID/g | Drug uptake (Bone): 6.7 % ID/g | Drug uptake (Lung [17]): 2.72 % ID/g | Drug uptake (Spleen [18]): 4.52 % ID/g | logD at 0.05 h [19]: 3.59 | Drug uptake (Heart [20]): 5.59 % ID/g | Drug uptake (Lung [21]): 3.57 % ID/g | Drug uptake (Blood [22]): 4.31 % ID/g
